Source: ChEMBL document CHEMBL1132387, “N-arylpiperazinone inhibitors of farnesyltransferase: discovery and biological activity” (J Med Chem, 1999)
pIC50: −log10 of the molar value. “And” between values parts separate entries of the source, which are not always exact repeats. Equal entries are not always repeated. Values belong to the compound of their own block, whether it stands above or below them.

How the values were obtained:
[1] = molecular target: Protein farnesyltransferase (Homo sapiens, UniProt P49354+P49356); experiment: Inhibition of [3H]FPP incorporation into recombinant human K-Ras by Farnesyltransferase; format: protein-complex assay
Method in brief: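 FTase-catalyzed incorporation of [³H]FPP into recombinant human K-Ras protein. IC50 is the compound concentration giving 50% inhibition of that incorporation.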

[2] = test system: Rat1; experiment: Inhibition of anchorage-independent growth by 90% in human K-ras-transformed RAT1 cells in soft agar; format: functional; conditions: Rattus norvegicus
Method in brief: (§1)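 RAT1 cells transformed with human H- or K-ras were suspended in soft agar to measure colony formation. IC90 is the concentration inhibiting anchorage-independent growth by 90% relative to vehicle-treated control. Values are reported as ranges.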

[3] = test system: Mus musculus; experiment: Tumor growth inhibition against subcutaneously injected H-ras-Rat1 cells in female nude mice after continuous infusion of 14 mg/kg/day; format: functional; conditions: route subcutaneous
Method in brief: (§2)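 Female nude mice were injected subcutaneously with H- or K-ras-transformed RAT1 cells. Treatment began 24 h later with vehicle (50% DMSO/water) or compound, n = 8–10, for about 14 days. Dosing was once-daily subcutaneous injection or continuous sc infusion by implanted Alzet osmotic pump. Tumor growth inhibition is relative to vehicle controls.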

[4] = test system: Mus musculus; experiment: Tumor growth inhibition against subcutaneously injected H-ras Rat1 cells in female nude mice after continuous infusion of 1.4 mg/kg/day; format: functional; conditions: route subcutaneous; method in brief: as §2
[5] = test system: Rat1; experiment: Inhibition of anchorage independent growth of H-ras-transformed RAT1 cells on poly(HEMA) coated microtiter plate; format: functional, cell-based; conditions: Rattus norvegicus
Method in brief: (§3)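 Anchorage-independent growth assay: cells grown on poly(HEMA)-coated microtiter plates. IC50 is the compound concentration that inhibits 50% of cell growth.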

[6] = test system: Rat1; experiment: Inhibition of anchorage-independent growth by 90% in human H-ras-transformed RAT1 cells in soft agar; format: functional; conditions: Rattus norvegicus; method in brief: as §1
[7] = test system: MCF7; experiment: Concentration required to inhibit growth of human tumor MCF-7 cells line on poly(HEMA) coated microtiter plate; format: functional, cell-based; method in brief: as §3
[8] = test system: DLD-1; experiment: Concentration required to inhibit growth of human tumor DLD1 cell line on poly(HEMA) coated microtiter plate; format: functional, cell-based; method in brief: as §3
[9] = test system: Rat1; experiment: Highest concentration compatible with 80% cell survival in cultured RAT1 cells; format: functional; conditions: Rattus norvegicus
Method in brief: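 Normal RAT1 cells in culture, with viability read by MTT staining. The value is the highest compound concentration compatible with 80% cell survival.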

[10] = molecular target: Geranylgeranyl transferase type I (Homo sapiens, UniProt P49354+P53609); experiment: Inhibition of [3H]GGPP incorporation into recombinant human RhoA by Geranylgeranyl transferase type I; format: protein-complex assay
Method in brief: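 GGTase I-catalyzed incorporation of [³H]GGPP into recombinant human RhoA protein. IC50 is the concentration giving 50% inhibition.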

[11] = test system: Rat1; experiment: Inhibition of anchorage-independent growth by 90% of human K-ras-transformed RAT1 cells in soft agar; format: functional; conditions: Rattus norvegicus; method in brief: as §1

SMILES: CCCC[C@H]1CN(C(=O)c2cccc3ccccc23)CCN1Cc1cncn1Cc1ccccc1
pIC50 [1]: 6.31

SMILES: CCCC[C@H]1CN(C(=O)c2cccc3ccccc23)CCN1Cc1c[nH]cn1
pIC50 [1]: 5.14

SMILES: C[C@@H]1CN(c2cccc(Cl)c2)C(=O)CN1Cc1cncn1Cc1ccc(C#N)cc1
pIC50 [1]: 7.10

SMILES: CCCC[C@H]1CN(C(=O)c2cccc3ccccc23)CCN1Cc1cncn1Cc1ccc(C#N)cc1
pIC50 [1]: 7.68

SMILES: C[C@H]1CN(c2cccc(Cl)c2)C(=O)CN1Cc1cncn1Cc1ccc(C#N)cc1
pIC50 [1]: 8.05

These reach a higher pIC50 [1]. Values come first.

pIC50 [1]: 9.96
SMILES: CCCC[C@H]1CN(c2cccc(Cl)c2)C(=O)CN1Cc1cncn1Cc1ccc(C#N)cc1

pIC50 [1]: 9.74 | pIC50 [7]: 8.30 | pIC50 [8]: 5.82 | pIC50 [10]: < 4.00
SMILES: CCS(=O)(=O)C[C@@H]1CN(c2cccc(Cl)c2)C(=O)CN1Cc1cncn1Cc1ccc(C#N)cc1
IC90 [2]: 1000 nM | Tumor growth inhibition [3]: 100% and 60% | Tumor growth inhibition [4]: 73% | pIC50 [5]: 8.10 | IC90 [6]: 30 nM | IC20 [9]: > 100000 nM

pIC50 [1]: 9.36 | pIC50 [10]: 5.00
SMILES: CCCC[C@H]1CN(c2cccc(C)c2C)C(=O)CN1Cc1cncn1Cc1ccc(C#N)cc1
IC90 [11]: 2500 nM | pIC50 [5]: 7.55 | IC90 [6]: 100 nM | IC20 [9]: 25000 nM

pIC50 [1]: 9.00
SMILES: CCCC[C@H]1CN(C(=O)c2cccc3ccccc23)CCN1C[C@@H](N)S
